Assay results from the EternaBench riboswitch data.

Tested on: MS2 coat protein
Assay: apparent Kd, MS2 coat protein; higher = weaker binding; RNA-MaP array; FMN 200 µM where present
Procedure, shortened: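 Stalled E. coli RNA polymerase transcribed the designs on Illumina sequencing-chip clusters. SNAP-549-labelled MS2 coat protein was titrated from 0.7 or 1.5 nM, doubling to 3 µM, without and then with constant ligand, in 100 mM Tris-HCl pH 7.5, 80 mM KCl, 4 mM MgCl2, BSA, DTT, yeast tRNA and Tween-20. Per-cluster binding curves were fitted to green signal normalised to red-channel RNA signal and control-cluster median Fmax. The apparent Kd is the median of the filtered fits.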

[1] = designed as: OFF switch for flavin mononucleotide, no ligand
[2] = ligand present: flavin mononucleotide, designed as: OFF switch for flavin mononucleotide
[3] = designed as: ON switch for flavin mononucleotide, no ligand
[4] = ligand present: flavin mononucleotide, designed as: ON switch for flavin mononucleotide

Sequence | apparent Kd [1] | apparent Kd [2] | apparent Kd [3] | apparent Kd [4]
CGUGCGUAUGUGAGGAUAUGCUGGUCCUUGGAUCGGCAGAAGGCACAUGAGGAUCACCCAUGUGGUGUCGUACC | 187 nM | 35.9 nM | – | –
CGAAGUCCGUAGAAGGGUGACAUGAGGAUCACCCAUGUGCGAGCGGAGAGAGUCAGCGGCUCGCCACAGGAUAUACGGAGCACG | – | – | 103 nM | 29.1 nM
GCGUCAGAAUUAAUUGUGACAGACAGAAGGCAAUAGUUCAUGUCAGACAUGAGGAUCACCCAUGUUGAGGAUAUGUAUUGACAC | 5.62 nM | 5.65 nM | – | –
AAUAACAGAGGAUAUACUAUUUUAUGUGUUUGUUGUUUUGAACAUGAGGAUCACCCAUGUAGAAGGCUGAUUGA | 42.6 nM | 45.3 nM | – | –
GGACGUUACAUCUACAUGAGGAUCACCCAUGUCUCUUGAGAUGAGGAUAUGUAUACGAAUCGUUUAUAGAAGGCAUGAACGUCC | – | – | 144 nM | 138 nM
GAAUAUUCGUUGUACAUGAGGAUCACCCAUGUAACUUGACAUGAGGAUAUGGAUUCUAAUUGGAUCCAGAAGGCAUGAAUAUUC | – | – | 48.4 nM | 21.8 nM
AUCAGCUCGUCAGGAUAUACGUCACUUCGUCAGCAGUGUGGUAAGAUCACAUGAGGAUCACCCAUGUAGAAGGGACGAGCUGAU | 85.7 nM | 310 nM | – | –
UCCUUACUGGUCAGGAUAUACAGUCGCGGGUGGGUGUAGAAGGGACAUGAGGAUCACCCAUGUACGUUGCAGCC | 40.6 nM | 40.9 nM | – | –
AAAAUCUAUUGAGGAUAUCGUUAUCAAAGAUAAUGAGAAGGCAAACAAUCAUGAGGACAUGAGGAUCACCCAUGUUGUGACCAU | – | – | 22.3 nM | 10.8 nM
GUACGGAAGGAGAAGGGCUAGGAGGUCCAGCUUAUGUGUGUUGCAACAUGAGGAUCACCCAUGUAGCAGGAUAUCCUUUGUACA | 45.7 nM | 265 nM | – | –
CGAUCGUUGCAGAAGGUUAUUUUUUUAACAAUUCUCUUAACAUGAGGAUCACCCAUGUUUUUGAUGAAGGAUAUGCAAGGGUCG | 5.76 nM | 5.5 nM | – | –
GAGCUAUGAGGAUAUGCAUAUAUACGGAUUCGUGUAGUACUACAUGAGGAUCACCCAUGUAGAAGGCGUGGCAG | 13.1 nM | 15.1 nM | – | –
UGUGCGUUGAUCUUCGAUCGGAGUACAUGAGGAUCACCCAUGUAGGAUAUUCAAAGACGCAGAUAGAAGAAGGACAUCGGUUUA | 11.9 nM | 11.1 nM | – | –
UGCAUCUGAGGAUAUCACAUGUGGAACAUGAGGAUCACCCAUGUGAUCCACAUGCCGUUGUGAGAAGGCAGUAAAA | 314 nM | 193 nM | – | –
UAGUCGGUAGAUAAUAAUGAUUACAUGAGGAUCACCCAUGUAUAGGAUAUCGUCAGGAAUACUGACGAGAAGGAUACAUCCGAC | 18 nM | 26.5 nM | – | –
UGAUCGAGAGAUCUUAGAUUCUGGUAGGAUAUGCAACAGUUGCGCUUUACAUGAGGAUCACCCAUGUAGAAGGACUAGAGUCUA | 5.86 nM | 6.1 nM | – | –
UACGUACAGAAGUACUCCGGGUCCAGAAGGGACAUGAGGAUCACCCAUGUACCGUUGAUUGCUUGUCAGGAUAUGGACCCAGCC | 7.76 nM | 29 nM | – | –
AAAGCAACAUGAGGAUCACCCAUGUAGGAUAUCGCUAUUGUAAUCAUGAAACAUGAUUACAAUAGCGAGAAGGACAUAUGCUGG | 21.7 nM | 23.3 nM | – | –
CAAUGGUUCCUUAUACUCUCGUCACAUGAGGAUCACCCAUGUAGAAGGCAGCCGGGCUGUCAGGCUGAGGAUAUACAUUUAAAA | 17.8 nM | 54.9 nM | – | –
AAAAUCAAAUGAGGAUAUUCAUACACUACAUACGGAGAAGGCAUACAAUCAUGAGGACAUGAGGAUCACCCAUGUUGUGACCAU | – | – | 29.9 nM | 20.9 nM
CAGGUAGACUGAGGAUAUACAAUAAACAGCUAGUCUAUCUAGCUGCCCACAUGAGGAUCACCCAUGUAGAAGGCAGUCUGCCUG | 18.1 nM | 52.5 nM | – | –
GGGCUGUCAGGAUAUGGGUCUGGGUCUGAAAGGGCUCGGGCUCAGAAGGGACAUGAGGAUCACCCAUGUGGCCC | 35.2 nM | 36.4 nM | – | –
UCAUACGGUGAGGAUAUCUCCACUAAAGUGUGUAGAGAAGGCGCUACAUGAGGAUCACCCAUGUUUAUGGGCAG | 376 nM | 117 nM | – | –
CGCCUGCGUAGAAUUAGCAGCUGACAGGAUAUGACAUGAGGAUCACCCAUGUGAAAUAAGAAGAGUCAGAAGGGUCACGACGCG | 10.8 nM | 8.77 nM | – | –
GCCAGGGAUUCAGGAUAUAUUAGCCGAGGCCGCGUAGAAGGGAAAUCCUGACAUGAGGAUCACCCAUGUCGACCCGCCUUCCUA | – | – | 46.7 nM | 45.6 nM
AUCCCGAUAGUAGGAUAUUUCUGCAGUUGUGGUUAGAUCGCCCUACAUGAGGAUCACCCAUGUAGAGAGAAGGACUGUGGUUAU | 5.7 nM | 8.54 nM | – | –
CGAGAUACGCUCGUCCGAAAGGAACAUGAGGAUCACCCAUGUAGAAGGCGAUCCGCAACUCGGAUUGAGGAUAUAUACUGCAGA | 139 nM | 91.2 nM | – | –
GCUAUGUCAGGAUAUGCUAGUGCUAGUGAAAGCUAGUGCUAGUAGAAGGGACAUGAGGAUCACCCAUGUGUAGU | 108 nM | 374 nM | – | –

Sequence | apparent Kd [1] | apparent Kd [2] | apparent Kd [3] | apparent Kd [4]
AACAACCUAGGAUAUACAUGAGGAUCACCCAUGUUACUACUGGGUAAUCCCAAUUCGAGUAGAAGGAGGAUCAA | 47.7 nM | 87 nM | – | –
CUGAUGUCAGGAUAUCGGUGGCUCACUUGUGUGUGCCAGACCGAGAAGGGACAUGAGGAUCACCCAUGUUUUUA | 86.1 nM | 370 nM | – | –
AUACUCUUUGUGAGGAUAUCGUUUUCUUUACGGUUCGAGAAGGCACAUGAGGAUCACCCAUGUUUGACGUGAAU | 24.4 nM | 56.5 nM | – | –
CGUAAGAUGCAGAAGGUGUUAGCUAGAGCUACGACAUGAGGAUCACCCAUGUACUAGAAACAGUACAAGGAUAUGCAUCUUACG | – | – | 17.3 nM | 6.56 nM
AAGCCUCUUGUCAGGAUAUCUGUCGGUCCUCCAAGAGAGAAGGGACAUGAGGAUCACCCAUGUAAGCCCAGGGA | 16.1 nM | 27.9 nM | – | –
UCGUAUAAGGGCAUUACACAUGAGGAUCACCCAUGUACGUUAGAGGAUAUGCAUUUCAGUCGAACGUAGAAGGCUAGAGAAGGG | 117 nM | 100 nM | – | –
UUGUUGUGUGGAGGAUAUGCACUAACUGUUAGCGCAGAAGGCCACAUGAGGAUCACCCAUGUCCGGGUUACUGCCUAAGGAGUG | 71.9 nM | 230 nM | – | –
GUCUCGAUGUAAGGAUAUGCAGUGGAUAACACUGCAGAAGGUACAUGAGGAUCACCCAUGUAUAUGAAAGAUAAUAAACGAGAC | 14.4 nM | 19.8 nM | – | –
AAGCAACAUGAGGAUCACCCAUGUAGCAGGGUCAGAGGAUAUUUGAGCUUGGCGAGGGUUAAAGAAGGUUGAUAUC | – | – | 38.8 nM | 43.6 nM
AUUUAUGGCCAGAAGGACAUGAGGAUCACCCAUGUAGGAUAUGGACGAUUUUGCUCGGCGGUUUGUUUACGAAGCACCGGUGGU | – | – | 12.8 nM | 6.91 nM
CACUGCAAUGUAGGAUAUCGACUGGAUAACAGUCGAGAAGGACAUGAGGAUCACCCAUGUAAUCCUAAUAAUAAAUAAGCAGUG | 12.1 nM | 17.8 nM | – | –
UCCAAGCUAGGAUAUACCCAGGGUUUGUUCUCUAACAAAACACAUGAGGAUCACCCAUGUAGAAGGAGCCGGGA | 58.1 nM | 62.9 nM | – | –
AUCGACAGUGUCAGGAUAUCUCACCCGAGUGGGCGAGAGAAGGGACAUGAGGAUCACCCAUGUGCGUUCUCUAA | 27.5 nM | 174 nM | – | –
AAAAAAAAAACUGAGGAUAUCAGGGAUGGUACAUGAGGAUCACCCAUGUUGGCGGGCGAAGAAACUGAGAAGGCAGAAAAAAAAAA | – | – | 114 nM | 111 nM
ACGGCUGUCAGAGGAUAUGGUUACAUGAGGAUCACCCAUGUCAAGGGUCUAAUUAAGUAUAACUACUAGAAGGCUGAUGGCCGA | 282 nM | 129 nM | – | –
GACGAACAUGAGGAUCACCCAUGUAAAGACGUACAAGGAUAUGUGUGGAAACCGUACUAUACAGAAGGUGUCUGUC | – | – | 53.5 nM | 25.5 nM
GUGCCUUGGGAGAAGGCCGUAUGCAAAGCAUACGGAGGAUAUUCAUACCGGAAACGGACAUGAGGAUCACCCAUGUGGCACAAA | – | – | 1360 nM | 46.1 nM
UUAUUAUAUGUAGGAUAUGCAUAUUAUUAUUAUGCAGAAGGACAUGAGGAUCACCCAUGUAUGUUGUUAUUAUAUAUUAUAUAU | 25.2 nM | 34.5 nM | – | –
UUAUAAAAUAAAGGAUAUUCAUACCGGAAACGGACAUGAGGAUCACCCAUGUGGCGAAAGCCUUGGGAGAAGGUUAAAAUAUAU | – | – | 441 nM | 317 nM
GAAAAGUCAGGAUAUGCAGAUAAAAAAACGAAAAAAAAUCUGCAGAAGGGACAUGAGGAUCACCCAUGUAAAAG | 35.3 nM | 74.6 nM | – | –
CCGGAGUCAGGAUAUACGAACAUGUCGCCAGAUGUCAAGGUACAUGAGGAUCACCCAUGUAGAAGGGAGGAGAA | 96.1 nM | 56.8 nM | – | –
CUUCUGUGAGGAUAUGUGAACCCGUGCCGAAAGGAUGGGAAACAGAAGGCACAUGAGGAUCACCCAUGUAAAAU | 35.3 nM | 179 nM | – | –
UUGUUGUAUGUAGGAUAUGCAUAUUAUUAUUAUGCAGAAGGACAUGAGGAUCACCCAUGUAUGUUAUUAUUAUAUGUUAUAUGU | 33.6 nM | 42.6 nM | – | –
CUUUUGUGAGGAUAUCAGUAGUAAUACAAUAGUAUUACUACUGAGAAGGCACAUGAGGAUCACCCAUGUUCUUC | 25.5 nM | 68.2 nM | – | –
CUAAAUCAUGUAGGAUAUGCAUGGCGAAGCUACGCAGAAGGACAUGAGGAUCACCCAUGUCUCUCCGUCUGGGUACAGACGGAG | 18.9 nM | 120 nM | – | –
GAUACACAUGAGGAUCACCCAUGUUAGGAUAUUAGCGGGAAAGCUGUCAGACAGUCGAUGAGAAGGAACAGGAG | 32.5 nM | 31.6 nM | – | –
GAUUCGGGAGGAUAUACAUGAGGAUCACCCAUGUGUUUUUUAUGUGUUAUGUUAUCAUGUAGAAGGUUUGGGUC | 151 nM | 195 nM | – | –
